An excerpt weighted towards active compounds, which were near 5.1% of everything screened.
NF-kB expr up: raises NF-kB expression in human neuronal cells. NF-kB reporter expression; hits give high values. fold change at 12.5 µM. 190,000 tested, 1.6% active. AID 1239; in the data active = fold change above about 3.3
STAT1 act: activators of IFN-gamma induced STAT1 signaling | activation (% of control), % at 5.5 µM | 200,000 tested, 2.6% active | NIH 3T3 STAT1-luciferase reporter, luminescence; 100% = IFN-gamma alone, no compound;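 active = activation above the screen-wide mean activation plus 3 SD, cut at about 130% in these data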;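 note: raw ratio to IFN-gamma control signal so 100% means no change and 0% no light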
STAT3 inh-1: inhibitors of IL-6 induced STAT3 signaling; U3A cells, IL-6 STAT3-luciferase reporter, luminescence; host cell line lacks STAT1; inhibition, % at 5.5 µM; 190,000 tested, 0.89% active;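 active = inhibition above the mean inhibition across all screened compounds plus 3 SD, cut at about 44% in these data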;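 note: 0% = DMSO only wells and 100% = 100 µM nifuroxazide control wells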
STAT1 inh: inhibitors of IFN-gamma induced STAT1 signaling; AID 920; 200,000 tested, 0.35% active; NIH 3T3 STAT1-luciferase reporter, luminescence; inhibition, % at 5.5 µM;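 active = inhibition above a set limit, the mean inhibition across all tested compounds plus 3 SD, cut at about 34% in these data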;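 note: 0% = IFN-gamma with DMSO and 100% = IFN-gamma with 300 µM nifuroxazide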
STAT3 activator: activators of IL-6 induced STAT3 signaling | U3A cells, IL-6 STAT3-luciferase reporter, luminescence; 100% = signal with IL-6 EC80 alone | activation (% of control), % at 5.6 µM | 190,000 tested, 0.91% active;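 active = activation above the screen-wide mean of compound activation plus 3 SD, cut at about 130% in these data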;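 note: 0% = background luminescence of wells with medium and substrate only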
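Material: STAT3-luciferase reporter U3A cells. Controls: IL-6-treated wells, 100% activation. Read-out: % activation versus median of IL-6-stimulated wells. Probe or stimulus: IL-6 stimulus at 33 ng/mL final. Timing: compound 1 h, then IL-6 6 h at 37 °C. Signal: reporter luminescence signal.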
APP 5'UTR act: APP 5'UTR luciferase reporter activation. AID 1276. activation, % at 2 µM. 190,000 tested, 1% active. SH-SY5Y APP 5'UTR luciferase reporter, luminescence; zero percent = DMSO vehicle wells;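 active = activation above a set limit, based on mean plus 3 SD of controls, cut at about 140% in these data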
STAT3 inh-2: STAT3 inhibition, confirmation assay; shares compounds with STAT3 inh-1; U3A cells, IL-6 STAT3 luciferase reporter, luminescence; cell line lacks STAT1; inhibition, % at 5.7 µM; 1,200 tested, 45% active;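 active = inhibition above the hit cutoff computed for the primary STAT3 screen, cut at about 44% in these data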;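 note: 0% = IL-6 plus DMSO and 100% = IL-6 plus nifuroxazide control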
NFkB inh 2: counter-screen for STAT3 inhibitors: NF-kappaB inhibition; inhibition, % at 5.7 µM; 1,200 tested, 36% active; HEK293T NF-kB luciferase reporter, TNF-alpha induced; shares compounds with STAT3 inh-1;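 active = inhibition above the mean of solvent-only control wells plus 3 SD, cutoff set per campaign, cut at about 13% in these data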;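 note: 0% = TNF-alpha with DMSO and 100% = TNF-alpha with MG high control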
STAT1 inh STAT3c: inhibits STAT1, counter-screen to STAT3 inhibitors; inhibition, % at 5.7 µM; NIH 3T3 STAT1-luciferase reporter, IFN-gamma induced, luminescence; shares compounds with STAT3 inh-1; 1,200 tested, 27% active;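 active = inhibition above the mean plus 3 SD of solvent-only control wells, limit set per screening run, cut at about 16% in these data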;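 note: 0% = DMSO with IFN-gamma and 100% = nifuroxazide control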
* hit, by the source's call.

What do the screens show for `Cc1cc(-c2ccccc2)n2ncc(-c3ccccc3)c2n1`?
NF-kB expr up: 1.43; STAT1 act: 143.4*; STAT3 inh-1: 49.5*; STAT1 inh: -48.7; STAT3 activator: 59.6; APP 5'UTR act: 165.8*; STAT3 inh-2: 0.4; NFkB inh 2: -14.8; STAT1 inh STAT3c: -133.5

Results for Cc1nn2cc(-c3ccccc3)nc2s1 ?
NF-kB expr up: 5.4*; STAT1 act: 144.2*; STAT3 inh-1: 52.2*; STAT1 inh: -48.6; STAT3 activator: 57.9; APP 5'UTR act: 113.9; STAT3 inh-2: 11.9; NFkB inh 2: -32.1; STAT1 inh STAT3c: -97.8

What do the screens show for `Cc1oc(-c2ccc(Cl)cc2)nc1CN1CCCC(C(=O)N2CCN(C(=O)c3ccco3)CC2)C1` (stereo not drawn)?
NF-kB expr up: 0.74; STAT1 act: 87.7; STAT3 inh-1: 79.3*; STAT1 inh: 13.7; STAT3 activator: 38.3; STAT3 inh-2: 72.3*; NFkB inh 2: 26.0*; STAT1 inh STAT3c: 11.6

What do the screens show for `Nc1ncnc2nc(SCc3ccc(Cl)cc3Cl)[nH]c12`?
NF-kB expr up: 1.03; STAT1 act: 105.6; STAT3 inh-1: 2.8; STAT1 inh: -6.1; STAT3 activator: 96.5; APP 5'UTR act: -3.0

How did Cc1ccc(C(=O)CSc2nnnn2C(C)C)c(C)c1 do in these assays?
NF-kB expr up: 3.03; STAT1 act: 72.2; STAT3 inh-1: 77.8*; STAT1 inh: 30.4; STAT3 activator: 35.0; APP 5'UTR act: 155.2*; STAT3 inh-2: 48.6*; NFkB inh 2: 21.8*; STAT1 inh STAT3c: -24.2

How did O=C(NC1c2ccccc2-c2ccccc21)N1CCCCC1 do in these assays?
NF-kB expr up: 1.09; STAT1 act: 101.4; STAT3 inh-1: 51.7*; STAT1 inh: -1.5; STAT3 activator: 61.3; APP 5'UTR act: 7.0; STAT3 inh-2: 34.9; NFkB inh 2: 17.2*; STAT1 inh STAT3c: 3.2

Results for Clc1ccc(OCCN2CCN(c3ncnc4sccc34)CC2)cc1 ?
NF-kB expr up: 0.59; STAT1 act: 73.6; STAT3 inh-1: 88.6*; STAT1 inh: 29.3; STAT3 activator: 29.5; APP 5'UTR act: -15.2; STAT3 inh-2: 87.5*; NFkB inh 2: 33.8*; STAT1 inh STAT3c: 22.8*

What do the screens show for `O=C(Nc1cccnc1)Nc1ccc2c(c1)OCO2`?
NF-kB expr up: 1.85; STAT1 act: 120.4; STAT3 inh-1: -1.6; STAT1 inh: -23.1; STAT3 activator: 101.4; APP 5'UTR act: 0.1

How did Cc1ccc(OCCN2CCN(c3ncnc4sc(C)c(C)c34)CC2)cc1 do in these assays?
NF-kB expr up: 0.7; STAT1 act: 78.3; STAT3 inh-1: 79.3*; STAT1 inh: 23.5; STAT3 activator: 35.1; STAT3 inh-2: 81.4*; NFkB inh 2: 26.2*; STAT1 inh STAT3c: 25.1*

What do the screens show for `CCOC(=O)C1=C(C)N=C2SCCC(=O)N2C1c1cccs1` (stereo not drawn)?
NF-kB expr up: 1.35; STAT1 act: 98.4; STAT3 inh-1: 11.6; STAT1 inh: 1.8; STAT3 activator: 94.7; APP 5'UTR act: -10.0

How did Cn1nnnc1SCC(=O)Nc1ccc(N2CCOCC2)cc1 do in these assays?
NF-kB expr up: 1.09; STAT1 act: 98.4; STAT3 inh-1: -2.0; STAT1 inh: 1.8; STAT3 activator: 105.0; APP 5'UTR act: 20.1

How did CCc1c(C)c2ccc(OCC(=O)OC(C)C)c(C)c2oc1=O do in these assays?
NF-kB expr up: 0.92; STAT1 act: 93.6; STAT3 inh-1: 55.5*; STAT1 inh: 6.9; STAT3 activator: 54.4; APP 5'UTR act: -5.0; STAT3 inh-2: 48.4*; NFkB inh 2: 2.5; STAT1 inh STAT3c: 6.9

Results for O=c1[nH]c2ccccc2n1C1=CCCC1 ?
NF-kB expr up: 1.51; STAT1 act: 91.0; STAT3 inh-1: 18.7; STAT1 inh: 9.8; STAT3 activator: 88.0; APP 5'UTR act: 12.3

Screening data as filed in PubChem BioAssay.
